Results: article PMC3157688 (The FASEB Journal, 2011)

Tests used:
[1] = tested on: brain mRNA levels of APP[V717I] transgenic mice; assay: Quantitative real-time RT-PCR of brain mRNA levels; type: in vivo, mouse; conditions: 6-mo-old mice, 3 mo intranasal treatment; n=7/group
[2] = tested on: human APP processing in the brain of APP[V717I]-transgenic mice; assay: Immunoblot of sAPPα and full-length APP in brain homogenates, first study; type: in vivo, mouse; conditions: 10 μg daily intranasal, administration solution 1, 3 mo; 4-mo-old male mice
In short: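 Male APP[V717I] mice (FVB/N background), 1 mo old, received the test compound intranasally at 10 μg/d (1 μg/μl, 5 μl/nostril), 5 d/wk for 3 mo. Vehicle: NaCl/citric acid/disodium phosphate/benzalkonium chloride water solution. Controls (n=8) received carrier alone. Hemispheres homogenized in ice-cold 20 mM Tris-HCl pH 8.5 plus protease inhibitors, then centrifuged at 100,000 g for 1 h at 4°C. sAPPα probed with 6E10 and a 35S-labeled or peroxidase-coupled secondary.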

[3] = tested on: healthy human male subjects; conditions: cited from earlier work
[4] = tested on: APP[V717I]-transgenic mice; assay: Open field activity and enriched open field; type: in vivo, mouse; conditions: 6-mo-old mice after 3 mo of daily intranasal treatment; data not shown

## pituitary adenylate cyclase-activating polypeptide [PACAP38]
[1]
  ADAM10 gene expression in brain (in words): not caused by increased ADAM10 and ADAM17 gene expression
  ADAM17 gene expression in brain (in words): not caused by increased ADAM10 and ADAM17 gene expression
[2]
  expression level of full-length APP in the brain: no influence
[3]
  tolerability of inhaled peptide: well tolerated without systemic side-effects
[4]
  activity and exploration-related parameters, difference between the tested groups: no differences
